High-throughput results (PubChem BioAssay)
This is a sample that favours compounds with a hit; in the whole collection about 2.1% have one here.
EBI2 antag – blocks human EBI2 receptor beta-arrestin signaling; EBI2 beta-arrestin recruitment, luminescence, 7a,25-OHC stimulated; inhibition, % at 5 µM; actives 0.81% (n = 360,000); in the data active = inhibition above about 38%;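 note: enzyme fragment complementation signal reports receptor beta-arrestin coupling in cells; 0% = agonist plus DMSO wells and 100% = wells without agonist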
APJ ag – activates the human apelin receptor APJ; P35414; CHO-K1 APJ PathHunter beta-arrestin, luminescence; 0% DMSO wells, 100% apelin; activation, % at 20 µM; actives 0.11% (n = 330,000);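 active = activation more than six SD over the plate average, tested at 20 µM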;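 note: 0% = DMSO alone and 100% = apelin-13 at 10 nM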
Target sequence (P35414 whole entry, looked up): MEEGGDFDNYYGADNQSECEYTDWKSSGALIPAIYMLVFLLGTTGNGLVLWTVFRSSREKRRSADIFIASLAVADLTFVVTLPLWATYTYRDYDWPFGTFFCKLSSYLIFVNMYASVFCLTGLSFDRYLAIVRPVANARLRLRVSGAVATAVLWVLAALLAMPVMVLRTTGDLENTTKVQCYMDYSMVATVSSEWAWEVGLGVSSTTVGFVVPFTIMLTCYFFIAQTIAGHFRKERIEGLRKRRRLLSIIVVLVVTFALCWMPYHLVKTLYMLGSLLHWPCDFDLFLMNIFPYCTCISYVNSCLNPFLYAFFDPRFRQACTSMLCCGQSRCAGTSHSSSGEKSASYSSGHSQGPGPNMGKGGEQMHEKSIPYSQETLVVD
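Test system: CHO-K1 APJ beta-arrestin complementation cell line | Compound: Single test compound dose, 20 µM final, 1% DMSO | Incubation: Compound 90 min 25 °C, reagent 1 h | Measured by: beta-gal luminescence | Read-out basis: APJ–arrestin association signal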
CXCR6 inh – inhibitors of human CXCR6 receptor. AID 602244. inhibition, % at 20 µM. actives 0.36% (n = 360,000). CHO-K1 PathHunter CXCR6 beta-arrestin, luminescence. O00574; in the data active = inhibition above about 34%, passing the limit was not always enough;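 note: antagonist mode with CXCL16 agonist at 10 nM final; 0% = 10 nM CXCL16 with DMSO and 100% = unstimulated wells without agonist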
APJ antag – blocks the human apelin receptor APJ; P35414; CHO-K1 APJ beta-arrestin complementation, luminescence; inhibition, % at 20 µM; actives 0.32% (n = 330,000);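 active = inhibition above about 40% at 20 µM, limit read from the data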;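 note: cells challenged with 10 nM apelin-13 agonist together with compound; plate controls were apelin-13 plus DMSO wells for no effect and DMSO wells lacking apelin-13 for full effect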
CCR6 antag – CCR6 (human) receptor antagonism | CHO-K1 CCR6 PathHunter beta-arrestin, luminescence, CCL20-stimulated | inhibition, % at 20 µM | actives 0.49% (n = 340,000);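 active = compounds whose inhibition of the agonist-driven luminescence signal at 20 µM reaches about 50%, limit read from the data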;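 note: cells stimulated with CCL20 at 14 nM final; plate controls were DMSO with CCL20 for no effect and DMSO without agonist for full effect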
HTR2A ag – activates the mouse 5-HT2A serotonin receptor; P35363; CHO-K1 mHTR2A beta-arrestin complementation, luminescence; percent of 30 µM serotonin response; activation, % at 7.6 µM; actives 0.66% (n = 360,000); AID 624169;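 active = activation above a run cutoff, the mean activation of all tested compounds plus 3 SD, cut at about 14% in these data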;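 note: 0% = plate median of compound wells and 100% = 30 µM serotonin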
OPRM1 ag – OPRM1 agonism in mouse HTR2A counterscreen. shares compounds with HTR2A ag. U2OS OPRM1 beta-arrestin PathHunter, luminescence; DMSO 0%, DAMGO 9.3 µM 100%. activation, % at 9.3 µM. actives 5.3% (n = 2,300). AID 624380;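 active = mean activation above the mean of DMSO-only wells plus 3 SD, cut at about 0.5% in these data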
HTR2A ag conf – confirmation of mouse HTR2A serotonin receptor agonists; shares compounds with HTR2A ag; CHO-K1 PathHunter beta-arrestin recruitment, luminescence; DMSO 0%, 30 µM serotonin 100%; activation, % at 7.6 µM; actives 19% (n = 2,300);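 active = mean activation across triplicates above the hit threshold derived in the original primary screen, cut at about 15% in these data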
Numbers without * were called inactive; . = no result given.

SMILES | EBI2 antag | APJ ag | CXCR6 inh | APJ antag | CCR6 antag | HTR2A ag | OPRM1 ag | HTR2A ag conf
CCC(=O)NC(c1cc(Cl)c2cccnc2c1O)C(C)C (stereo unspecified) | 5 | -3 | 15 | 31 | 45 | -21 | . | .
O=C(Nc1ccccc1)C1CCCN(C(=O)c2ccc(F)cc2)C1 (stereo unspecified) | 11 | -2 | -4 | 8 | 9 | 4 | . | .
CN(CCOc1ccccc1)Cc1ccccc1 | -2 | . | 3 | . | . | 20* | 0 | 37*
Cc1cc(-c2cccs2)c2c(n1)sc1c(=O)[nH]c(=O)[nH]c12 | -2 | -3 | 5 | 23 | -13 | 17* | -1 | -3
COc1ccccc1C1CC(=O)Nc2c1c(=O)n(C)c(=O)n2C (stereo unspecified) | -10 | -1 | 0 | 25 | -2 | 14* | 0 | 2
COc1ccc(N2CCN(C(CNC(=O)C(=O)NCCCO)c3ccco3)CC2)cc1 (stereo unspecified) | -7 | -4 | -11 | -16 | 8 | 11 | . | .
Cc1ccc(C(=O)c2cc([N+](=O)[O-])ccc2N2CCOCC2)c(C)c1 | 10 | -9 | 13 | -9 | 0 | 15* | 0 | -3
CCOC(=O)[C@]12CCCC=C1N(CCc1ccc(OC)c(OC)c1)C(=O)[C@H](CC(=O)NCCCCc1ccccc1)C2 | 20 | . | . | . | . | -6 | . | .
Cc1ccc(NC(=O)COc2ccc(S(=O)(=O)N3CCOCC3)cc2)cc1 | 3 | -6 | -1 | 5 | -8 | 20* | -1 | -4
O=C(Nc1ccccc1C(=O)Nc1ccc2c(c1)OCO2)c1ccco1 | -18 | -1 | 1 | -11 | -15 | -16 | . | .
Cc1cc(C)nc(SCC(=O)c2ccc(F)cc2)n1 | -4 | -2 | 3 | -13 | -4 | 5 | . | .
CC(C)(C)N(Cc1ccccc1)C(=O)COC(=O)CCN1C(=O)C2CC=CCC2C1=O (stereo unspecified) | -6 | 6 | 4 | -5 | -6 | 15* | -1 | -2
CCn1nc(C)c(CNC(=O)CC2C(=O)NCCN2CC(C)C)c1C (stereo unspecified) | 2 | -3 | -4 | 0 | 6 | 0 | . | .
Cc1cc(NC(=O)c2cc([N+](=O)[O-])ccc2Cl)no1 | -17 | 4 | -3 | -5 | -16 | 17* | 0 | -2
Cc1cc(C)c(C)c(S(=O)(=O)N[C@@H](C)C(=O)OCC(=O)NC2CCCC(C)C2C)c1C (stereo partly specified) | -4 | 0 | 0 | -10 | 2 | 5 | . | .
CSc1ccc(C2(O)Cc3cccc[n+]3C2c2ccccc2)cc1 (stereo unspecified) | -3 | -1 | -2 | -17 | 4 | -2 | . | .
COc1ccc(CN(C(=O)c2snc(C(N)=O)c2N)C(C(=O)NC2CCCC2)c2cc(OC)ccc2OC)cc1 (stereo unspecified) | 9 | -1 | 9 | 1 | 16 | 1 | . | .
CSCCC(=O)N1CC[C@@H](N2CCN(c3ccccc3F)CC2)[C@H](O)C1 | -3 | 2 | 1 | 3 | 6 | 15* | -1 | 45*
CO[C@@H]1CN(C)C(=O)c2ccc(NC(=O)C3CCC3)cc2OC[C@H](C)N(CC2CCCCC2)C[C@H]1C | 5 | . | . | . | . | 21* | 0 | -2
COC(=O)[C@@H](Cc1ccccc1)NC(=O)Cn1cc(C)c(=O)[nH]c1=O | -15 | . | -7 | . | 7 | 0 | . | .
NC(=O)NCC(=O)N1CCN(S(=O)(=O)c2ccc(Cl)s2)CC1 | 2 | -2 | 1 | -2 | 0 | 11 | . | .
Cc1c(C(=O)NCc2cccc(C(F)(F)F)c2)sc(=O)n1Cc1ccccc1F | 6 | . | -2 | . | . | 25* | 0 | -7
CC(NC(=O)c1nn(C)c(=O)c2ccccc12)c1ccc(F)cc1 (stereo unspecified) | 1 | -1 | -8 | 17 | -5 | 15* | 0 | -3
O=C(O)c1ccc(S(=O)(=O)N2CCN(c3ccccn3)CC2)cc1 | -1 | -5 | -5 | 7 | 5 | 3 | . | .
COc1ccc(OC)c(-n2c(-c3ccc(O)cc3O)n[nH]c2=S)c1 | 3 | 2 | 5 | -5 | 5 | 0 | . | .
O=C(C1CC(=O)N(c2ccc3c(c2)OCCO3)C1)N1CCN(S(=O)(=O)c2ccccc2F)CC1 (stereo unspecified) | -4 | . | -2 | . | 5 | 18* | 0 | -4
